Data taken from ChEMBL document CHEMBL5150022, “Small Molecule Inhibitors of Lymphocyte Perforin as Focused Immunosuppressants for Infection and Autoimmunity” (J Med Chem, 2022).
pIC50: −log10 of the molar value. Values joined by “and” are separate entries in the source; they are usually repeats but may differ in a detail not shown here. Equal entries are not always repeated. One block for each compound: values may come before it.

Key:
[1] = Cytotoxicity against human Natural killer cells assessed as reduction in cell viability at 20 uM
[2] = Cytotoxicity against human Natural killer cells at 20 uM; conditions: natural killer cell
[3] = Reversal of Perforin-1 dependent NK-cell mediated graft rejection in human KHYG-1 cells assessed as reduction in perforin-1 activity at 90 mg/kg for 24 days relative to control; assay type: functional; parameters: scale not given: the % may be the effect or the level left; conditions: time 24 day
[4] = target: T1, Perforin-1 (Homo sapiens) (UniProt P14222); assay: Inhibition of Perforin-1 in human Natural killer cells at 20 uM incubated after 24 hrs relative to control; assay type: cell-based; conditions: Natural killer cell, time 4.0 hrs, in the assay text read “after 4 hrs” for “after 24 hrs”
T1 sequence (whole entry): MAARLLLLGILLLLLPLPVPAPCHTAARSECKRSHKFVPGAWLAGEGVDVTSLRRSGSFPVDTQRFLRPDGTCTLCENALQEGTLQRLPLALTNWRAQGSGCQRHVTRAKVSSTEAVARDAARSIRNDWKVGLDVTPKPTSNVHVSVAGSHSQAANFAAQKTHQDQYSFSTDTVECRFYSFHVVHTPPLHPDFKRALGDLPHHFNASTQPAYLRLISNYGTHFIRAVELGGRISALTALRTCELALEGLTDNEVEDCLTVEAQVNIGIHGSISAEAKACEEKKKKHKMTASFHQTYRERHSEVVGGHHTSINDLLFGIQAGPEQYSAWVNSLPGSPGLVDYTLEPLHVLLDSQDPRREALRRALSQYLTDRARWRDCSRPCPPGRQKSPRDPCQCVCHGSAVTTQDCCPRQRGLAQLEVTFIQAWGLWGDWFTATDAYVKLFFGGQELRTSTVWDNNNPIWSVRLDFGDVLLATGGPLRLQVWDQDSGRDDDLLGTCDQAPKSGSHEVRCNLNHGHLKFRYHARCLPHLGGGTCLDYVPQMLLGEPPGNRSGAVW
Summary of the method: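 Human KHYG1 NK cells plus medium coincubated with inhibitor at 20 μM final, or 5 μM in one case. ⁵¹Cr-labelled K562 leukaemia targets added; lysis measured by ⁵¹Cr release after 4 h. Effector NK cell viability measured 24 h later.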

[5] = target: T1, Perforin-1 (Homo sapiens); assay: Inhibition of Perforin-1 in human Jurkat cells at 20 uM incubated for 4 hrs relative to control; assay type: cell-based
[6] = Antiproliferative activity against human KHYG-1 at 20 uM incubated for 20 mins; assay type: functional
[7] = Stability in mouse plasma incubated for 24 hrs by HPLC analysis; assay type: ADME, cell-free; conditions: read-out: Stability
Summary of the method: (§1)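 Compound incubated in human or mouse plasma at 37 °C for 24 h; parent remaining quantified by HPLC.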

[8] = Inhibition of Perforin-1 in sheep red blood cells incubated for 30 mins; assay type: cell-based, Ovis aries; conditions: rbc
Summary of the method: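 Recombinant mouse perforin-mediated lysis of sheep red blood cells, read as turbidity change by absorbance at 650 nm. Compounds first tested at a single 20 μM point, then at 100, 20, 4, 0.8 and 0.16 μM to give IC₅₀. Hits were rechecked with 0.1% BSA.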

[9] = Stability in human plasma incubated for 24 hrs by HPLC analysis; assay type: ADME, cell-free; conditions: read-out: Stability
Summary of the method: as §1

[10] = Mutagenicity in Salmonella typhimurium TA100 by AMES test; assay type: toxicity, Salmonella enterica subsp. enterica serovar Typhimurium
[11] = target: T2, Perforin-1 (Mus musculus) (UniProt P10820); assay: Inhibition of mouse Perforin-1 in Natural killer cell at 20 uM relative to control
T2 sequence (whole entry): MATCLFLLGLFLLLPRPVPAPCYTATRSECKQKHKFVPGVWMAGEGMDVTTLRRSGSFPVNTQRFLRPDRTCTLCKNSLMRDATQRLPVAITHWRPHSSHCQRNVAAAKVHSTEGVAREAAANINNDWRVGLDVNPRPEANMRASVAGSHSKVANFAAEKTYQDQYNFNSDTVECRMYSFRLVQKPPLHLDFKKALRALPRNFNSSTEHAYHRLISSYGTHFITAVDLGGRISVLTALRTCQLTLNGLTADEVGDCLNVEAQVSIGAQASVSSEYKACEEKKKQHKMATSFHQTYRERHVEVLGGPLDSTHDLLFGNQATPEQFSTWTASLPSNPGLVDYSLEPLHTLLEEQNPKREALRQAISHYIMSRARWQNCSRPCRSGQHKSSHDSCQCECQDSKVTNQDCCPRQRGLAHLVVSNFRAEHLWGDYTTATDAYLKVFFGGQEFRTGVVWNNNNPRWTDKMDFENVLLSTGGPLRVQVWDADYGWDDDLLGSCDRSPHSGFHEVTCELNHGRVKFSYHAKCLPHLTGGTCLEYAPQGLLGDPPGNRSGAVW

[12] = target: Acetylcholinesterase (Homo sapiens, UniProt P22303); assay: Inhibition of AChE (unknown origin)
Acetylcholinesterase, sequence (P22303 whole entry): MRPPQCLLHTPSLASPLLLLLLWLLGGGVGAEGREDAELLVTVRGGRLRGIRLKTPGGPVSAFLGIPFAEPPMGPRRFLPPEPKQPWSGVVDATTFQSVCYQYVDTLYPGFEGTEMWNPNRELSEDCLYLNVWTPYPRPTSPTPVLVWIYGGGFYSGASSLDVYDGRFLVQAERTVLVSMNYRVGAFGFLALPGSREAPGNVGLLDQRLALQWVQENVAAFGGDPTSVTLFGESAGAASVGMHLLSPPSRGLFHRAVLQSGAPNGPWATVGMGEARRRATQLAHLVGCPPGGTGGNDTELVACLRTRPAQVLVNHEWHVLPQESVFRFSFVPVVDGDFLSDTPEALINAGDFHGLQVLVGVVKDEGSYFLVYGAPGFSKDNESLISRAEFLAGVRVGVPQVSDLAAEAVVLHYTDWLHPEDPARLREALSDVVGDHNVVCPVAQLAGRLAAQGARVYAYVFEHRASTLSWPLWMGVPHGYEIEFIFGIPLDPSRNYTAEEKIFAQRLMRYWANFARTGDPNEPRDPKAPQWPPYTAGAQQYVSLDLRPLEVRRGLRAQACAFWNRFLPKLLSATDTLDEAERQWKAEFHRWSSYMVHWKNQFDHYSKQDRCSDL

[13] = target: Beta-secretase 1 (Homo sapiens) (UniProt P56817); assay: Inhibition of BACE1 (unknown origin) at 1 uM relative to control
Beta-secretase 1 (Homo sapiens), sequence (P56817 whole entry): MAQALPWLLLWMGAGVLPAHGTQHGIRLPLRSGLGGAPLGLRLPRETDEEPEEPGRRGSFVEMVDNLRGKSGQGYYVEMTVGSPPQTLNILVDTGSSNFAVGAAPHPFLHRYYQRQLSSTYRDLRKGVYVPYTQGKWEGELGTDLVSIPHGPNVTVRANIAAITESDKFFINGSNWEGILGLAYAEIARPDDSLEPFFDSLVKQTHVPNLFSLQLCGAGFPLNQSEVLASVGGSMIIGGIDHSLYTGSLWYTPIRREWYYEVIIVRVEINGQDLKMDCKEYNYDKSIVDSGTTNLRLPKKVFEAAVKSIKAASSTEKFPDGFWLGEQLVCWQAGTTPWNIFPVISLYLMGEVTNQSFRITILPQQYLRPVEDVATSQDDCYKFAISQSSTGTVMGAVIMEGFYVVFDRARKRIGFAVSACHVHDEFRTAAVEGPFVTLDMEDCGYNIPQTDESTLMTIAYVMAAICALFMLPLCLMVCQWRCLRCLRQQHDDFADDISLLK

[14] = tested on: Brain; assay: Anti-neuroinflammation in LPS-induced mouse brain assessed as reduction in caspase-3/7 production at 250 microg/kg administered for 3 days; assay type: functional; parameters: scale not given: the % may be the effect or the level left; conditions: dose 250 µg/kg; time 3 day
[15] = tested on: Brain; assay: Anti-neuroinflammation in LPS-induced mouse brain assessed as reduction in prostaglandin E2 production at 250 microg/kg administered for 3 days; assay type: functional; parameters: scale not given: the % may be the effect or the level left; conditions: dose 250 µg/kg; time 3 day
[16] = Toxicity in C57BL/6 mouse assessed as animal survival at 100 mg/kg, po measured for 2 days; assay type: organism-based; conditions: in vivo, time 2 day, read-out: Activity
[17] = Elimination half life in mouse plasma at 10 to 160 mg/kg, po measured for 24 hrs; assay type: ADME, organism-based; conditions: dose 10-160 mg/kg, read-out: beta t1/2 (converted)
[18] = Toxicity in C57BL/6 mouse assessed as effect on aspartate transaminase level at 100 mg/kg, po measured for 2 days; assay type: organism-based; conditions: in vivo, 48 h, time 2 day
[19] = target: T1, Perforin-1 (Homo sapiens); assay: Inhibition of Perforin-1 in human KHYG-1 cells assessed as unbound concentration; assay type: cell-based
Summary of the method: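 KHYG1 NK cell killing of ⁵¹Cr-labelled K562 targets; IC₉₀ determined. Compound binding to proteins in the assay medium was measured and used to estimate the unbound IC₉₀.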

[20] = Plasma protein binding in mouse; assay type: ADME, cell-free; conditions: read-out: PPB (converted)

Structure (SMILES): NC(=O)c1ccc(-c2ccc(-c3ccc4c(c3)COC4=O)s2)cn1
Activity [1]: 82%
Activity [2]: 80%

Structure (SMILES): COc1ncc(-c2ccc(-c3cnc4c(c3)CN(C)C4=O)s2)cc1NS(=O)(=O)c1ccc(F)cc1F
Activity [3]: 66%

Structure (SMILES): Cc1cc2c(c(=S)[nH]1)C(=O)O/C2=C\c1ccc(C)o1
pIC50 [10]: 5.47
inhibition [5]: 100%
pIC50 [8]: 5.01

Structure (SMILES): O=C1OCc2cc(-c3ccc(-c4ccc(CO)cc4)s3)ccc21
pIC50 [12]: 5.10
inhibition [13]: 72%
Activity [14]: 63%
Activity [15]: 55%

Structure (SMILES): CN1Cc2cc(-c3ccc(-c4cncc(NS(=O)(=O)c5ccccc5[N+](=O)[O-])c4)s3)ccc2C1=O
survival at 48 h [16]: 100%
half-life [17]: 144 min
Activity [18]: 60%
IC90 [19]: 770 nM
fraction unbound [20]: 0.002

Structure (SMILES): CNC(=O)c1ccc(-c2c(C#N)c(N)n3c(nc4ccccc43)c2C#N)cc1
inhibition [5]: 91%
Activity [6]: 84%
pIC50 [8]: 5.98

The next lines start with results.

inhibition [5]: 52%
remaining at 24 h [7]: 75%
pIC50 [8]: 4.88
remaining at 24 h [9]: 46%
Structure (SMILES): NC(=O)c1ccc(-c2ccc(-c3ccc4c(c3)COC4=O)s2)cc1
Activity [1]: 90%
Activity [2]: 38% and 63%
inhibition [4]: 63%
Activity [6]: 70%

inhibition [5]: 63%
pIC50 [8]: 6.01
Structure (SMILES): Cc1cc2c(c(=S)[nH]1)C(=O)O/C2=C\c1cc2ccccc2s1
Activity [6]: 89%

inhibition [5]: 99%
pIC50 [8]: 5.14
Structure (SMILES): O=C1NC(=S)N/C1=C/c1ccc(-c2ccc3c(c2)COC3=O)o1

inhibition [5]: 98%
pIC50 [8]: 4.83
Structure (SMILES): O=C1NC(=S)N/C1=C/c1ccc(-c2ccc3c(c2)CCNC3=O)s1
inhibition [11]: 60%
